Tests used:
[1] = i.v., low molar activity tracer, PET-CT; cited from earlier work
healthy volunteers = experiment: first-in-human adverse event monitoring in healthy volunteers; assay type: in vivo
Method in brief: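 Participants were aged 56–75 (four male, four female). Tracer was given as an i.v. bolus (1–2 min) via a cephalic-vein catheter, supine, before 94 min of PET-MR over three sessions ending at 214 min. Adverse events were watched for continuously during scans, breaks and afterwards. Vital signs and ECG were taken ~60 min post-imaging, then physician/nurse review before discharge and off-site follow-up at 24–48 h. Later events were self-reported.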

[2] = whole-body PET-MR biodistribution and TIAC determination; assay type: in vivo, human
Method in brief: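 Tracer 70.3–355 MBq was given as an i.v. bolus; whole-body PET-MR used 6 bed positions. WB1–WB5 ran 0–34 min (1 min/bed), WB6–7 35–60 min (2 min/bed), WB8 80–104 min and WB9 180–214 min (4 min/bed). Voiding and water were allowed in breaks. SUV was read from AMIDE VOIs at early times (<1 h). Decay-corrected %IA per organ VOI over time was fitted by the exponential model (OLINDA/EXM 1.1) for TIACs.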

SUV, brain and spinal tissues ([2]; 27–34 min after injection): > 1
SUV, major organs, CNS and peripheral tissues ([2]; 27–34 min after injection): > 1
TIAC, Brain ([2]; F1 (189 MBq)): 0.084 MBq-h/MBq
TIAC, Gallbladder wall ([2]; F1 (189 MBq)): 0.0031 MBq-h/MBq
TIAC, Heart contents ([2]; F1 (189 MBq)): 0.00463 MBq-h/MBq
TIAC, Heart wall ([2]; F1 (189 MBq)): 0.0155 MBq-h/MBq
TIAC, Kidneys ([2]; F1 (189 MBq)): 0.25 MBq-h/MBq
TIAC, Liver ([2]; F1 (189 MBq)): 0.209 MBq-h/MBq
TIAC, Lungs ([2]; F1 (189 MBq)): 0.274 MBq-h/MBq
TIAC, Pancreas ([2]; F1 (189 MBq)): 0.00899 MBq-h/MBq
TIAC, Remainder ([2]; F1 (189 MBq)): 1.28 MBq-h/MBq
TIAC, Small intestine ([2]; F1 (189 MBq)): 0.0843 MBq-h/MBq
TIAC, Spleen ([2]; F1 (189 MBq)): 0.0284 MBq-h/MBq
TIAC, Thymus ([2]; F1 (189 MBq)): 0.00372 MBq-h/MBq
TIAC, Thyroid ([2]; F1 (189 MBq)): 0.00052 MBq-h/MBq
TIAC, Urinary bladder contents ([2]; F1 (189 MBq)): 0.138 MBq-h/MBq
TIAC, Uterus/Uterine wall ([2]; F1 (189 MBq)): 0.00432 MBq-h/MBq
TIAC, Brain ([2]; F2, no voiding (355 MBq)): 0.075 MBq-h/MBq
TIAC, Gallbladder wall ([2]; F2, no voiding (355 MBq)): 0.00204 MBq-h/MBq
TIAC, Heart contents ([2]; F2, no voiding (355 MBq)): 0.00054 MBq-h/MBq
TIAC, Heart wall ([2]; F2, no voiding (355 MBq)): 0.0118 MBq-h/MBq
TIAC, Kidneys ([2]; F2, no voiding (355 MBq)): 0.391 MBq-h/MBq
TIAC, Liver ([2]; F2, no voiding (355 MBq)): 0.202 MBq-h/MBq
TIAC, Lungs ([2]; F2, no voiding (355 MBq)): 0.31 MBq-h/MBq
TIAC, Pancreas ([2]; F2, no voiding (355 MBq)): 0.00377 MBq-h/MBq
TIAC, Small intestine ([2]; F2, no voiding (355 MBq)): 0.0474 MBq-h/MBq
TIAC, Spleen ([2]; F2, no voiding (355 MBq)): 0.00188 MBq-h/MBq
TIAC, Thymus ([2]; F2, no voiding (355 MBq)): 0.00178 MBq-h/MBq
TIAC, Thyroid ([2]; F2, no voiding (355 MBq)): 0.0047 MBq-h/MBq
TIAC, Urinary bladder contents ([2]; F2, no voiding (355 MBq)): 0.127 MBq-h/MBq
TIAC, Uterus/Uterine wall ([2]; F2, no voiding (355 MBq)): 0.0564 MBq-h/MBq
TIAC, Brain ([2]; F3 (117 MBq)): 0.0606 MBq-h/MBq
TIAC, Gallbladder wall ([2]; F3 (117 MBq)): 0.00328 MBq-h/MBq
TIAC, Heart contents ([2]; F3 (117 MBq)): 0.00112 MBq-h/MBq
TIAC, Heart wall ([2]; F3 (117 MBq)): 0.0131 MBq-h/MBq
TIAC, Kidneys ([2]; F3 (117 MBq)): 0.266 MBq-h/MBq
TIAC, Liver ([2]; F3 (117 MBq)): 0.262 MBq-h/MBq
TIAC, Lungs ([2]; F3 (117 MBq)): 0.186 MBq-h/MBq
TIAC, Pancreas ([2]; F3 (117 MBq)): 0.00504 MBq-h/MBq
TIAC, Remainder ([2]; F3 (117 MBq)): 1.44 MBq-h/MBq
TIAC, Small intestine ([2]; F3 (117 MBq)): 0.0667 MBq-h/MBq
TIAC, Spleen ([2]; F3 (117 MBq)): 0.011 MBq-h/MBq
TIAC, Thymus ([2]; F3 (117 MBq)): 0.00146 MBq-h/MBq
TIAC, Thyroid ([2]; F3 (117 MBq)): 0.00131 MBq-h/MBq
TIAC, Urinary bladder contents ([2]; F3 (117 MBq)): 0.00659 MBq-h/MBq
TIAC, Uterus/Uterine wall ([2]; F3 (117 MBq)): 0.0115 MBq-h/MBq
TIAC, Brain ([2]; F4 (167 MBq)): 0.0781 MBq-h/MBq
TIAC, Gallbladder wall ([2]; F4 (167 MBq)): 0.00062 MBq-h/MBq
TIAC, Heart contents ([2]; F4 (167 MBq)): 0.0015 MBq-h/MBq
TIAC, Heart wall ([2]; F4 (167 MBq)): 0.0212 MBq-h/MBq
TIAC, Kidneys ([2]; F4 (167 MBq)): 0.245 MBq-h/MBq
TIAC, Liver ([2]; F4 (167 MBq)): 0.192 MBq-h/MBq
TIAC, Lungs ([2]; F4 (167 MBq)): 0.231 MBq-h/MBq
TIAC, Pancreas ([2]; F4 (167 MBq)): 0.0053 MBq-h/MBq
TIAC, Remainder ([2]; F4 (167 MBq)): 1.22 MBq-h/MBq
TIAC, Small intestine ([2]; F4 (167 MBq)): 0.126 MBq-h/MBq
TIAC, Spleen ([2]; F4 (167 MBq)): 0.0057 MBq-h/MBq
TIAC, Thymus ([2]; F4 (167 MBq)): 0.0021 MBq-h/MBq
TIAC, Thyroid ([2]; F4 (167 MBq)): 0.0009 MBq-h/MBq
TIAC, Urinary bladder contents ([2]; F4 (167 MBq)): 0.0319 MBq-h/MBq
TIAC, Uterus/Uterine wall ([2]; F4 (167 MBq)): 0.0133 MBq-h/MBq
TIAC, Brain ([2]; M1 (326 MBq)): 0.0947 MBq-h/MBq
TIAC, Gallbladder wall ([2]; M1 (326 MBq)): 0.00525 MBq-h/MBq
TIAC, Heart contents ([2]; M1 (326 MBq)): 0.00354 MBq-h/MBq
TIAC, Heart wall ([2]; M1 (326 MBq)): 0.0301 MBq-h/MBq
TIAC, Kidneys ([2]; M1 (326 MBq)): 0.351 MBq-h/MBq
TIAC, Liver ([2]; M1 (326 MBq)): 0.34 MBq-h/MBq
TIAC, Lungs ([2]; M1 (326 MBq)): 0.322 MBq-h/MBq
TIAC, Pancreas ([2]; M1 (326 MBq)): 0.0022 MBq-h/MBq
TIAC, Remainder ([2]; M1 (326 MBq)): 1.27 MBq-h/MBq
TIAC, Small intestine ([2]; M1 (326 MBq)): 0.161 MBq-h/MBq
TIAC, Spleen ([2]; M1 (326 MBq)): 0.0528 MBq-h/MBq
TIAC, Thymus ([2]; M1 (326 MBq)): 0.00576 MBq-h/MBq
TIAC, Thyroid ([2]; M1 (326 MBq)): 0.0007 MBq-h/MBq
TIAC, Urinary bladder contents ([2]; M1 (326 MBq)): 0.00668 MBq-h/MBq
TIAC, Brain ([2]; M2 (289 MBq)): 0.0531 MBq-h/MBq
TIAC, Gallbladder wall ([2]; M2 (289 MBq)): 0.0017 MBq-h/MBq
TIAC, Heart contents ([2]; M2 (289 MBq)): 0.0248 MBq-h/MBq
TIAC, Heart wall ([2]; M2 (289 MBq)): 0.202 MBq-h/MBq
TIAC, Kidneys ([2]; M2 (289 MBq)): 0.424 MBq-h/MBq
TIAC, Liver ([2]; M2 (289 MBq)): 0.19 MBq-h/MBq
TIAC, Lungs ([2]; M2 (289 MBq)): 0.0012 MBq-h/MBq
TIAC, Pancreas ([2]; M2 (289 MBq)): 0.111 MBq-h/MBq
TIAC, Remainder ([2]; M2 (289 MBq)): 1.37 MBq-h/MBq
TIAC, Small intestine ([2]; M2 (289 MBq)): 0.00196 MBq-h/MBq
TIAC, Spleen ([2]; M2 (289 MBq)): 0.0158 MBq-h/MBq
TIAC, Thymus ([2]; M2 (289 MBq)): 0.0013 MBq-h/MBq
TIAC, Thyroid ([2]; M2 (289 MBq)): 0.00039 MBq-h/MBq
TIAC, Urinary bladder contents ([2]; M2 (289 MBq)): 0.017 MBq-h/MBq
TIAC, Brain ([2]; M3 (70.3 MBq)): 0.0611 MBq-h/MBq
TIAC, Gallbladder wall ([2]; M3 (70.3 MBq)): 0.00199 MBq-h/MBq
TIAC, Heart contents ([2]; M3 (70.3 MBq)): 0.0027 MBq-h/MBq
TIAC, Heart wall ([2]; M3 (70.3 MBq)): 0.0297 MBq-h/MBq
TIAC, Kidneys ([2]; M3 (70.3 MBq)): 0.286 MBq-h/MBq
TIAC, Liver ([2]; M3 (70.3 MBq)): 0.249 MBq-h/MBq
TIAC, Lungs ([2]; M3 (70.3 MBq)): 0.298 MBq-h/MBq
TIAC, Pancreas ([2]; M3 (70.3 MBq)): 0.00353 MBq-h/MBq
TIAC, Remainder ([2]; M3 (70.3 MBq)): 1.29 MBq-h/MBq
TIAC, Small intestine ([2]; M3 (70.3 MBq)): 0.0651 MBq-h/MBq
TIAC, Spleen ([2]; M3 (70.3 MBq)): 0.0218 MBq-h/MBq
TIAC, Thymus ([2]; M3 (70.3 MBq)): 0.00217 MBq-h/MBq
TIAC, Thyroid ([2]; M3 (70.3 MBq)): 0.00057 MBq-h/MBq
TIAC, Urinary bladder contents ([2]; M3 (70.3 MBq)): 0.0429 MBq-h/MBq
TIAC, Brain ([2]; M4 (153 MBq)): 0.078 MBq-h/MBq
TIAC, Gallbladder wall ([2]; M4 (153 MBq)): 0.00356 MBq-h/MBq
TIAC, Heart contents ([2]; M4 (153 MBq)): 0.0033 MBq-h/MBq
TIAC, Heart wall ([2]; M4 (153 MBq)): 0.0276 MBq-h/MBq
TIAC, Kidneys ([2]; M4 (153 MBq)): 0.332 MBq-h/MBq
TIAC, Liver ([2]; M4 (153 MBq)): 0.229 MBq-h/MBq
TIAC, Lungs ([2]; M4 (153 MBq)): 0.214 MBq-h/MBq
TIAC, Pancreas ([2]; M4 (153 MBq)): 0.00723 MBq-h/MBq
TIAC, Remainder ([2]; M4 (153 MBq)): 1.39 MBq-h/MBq
TIAC, Small intestine ([2]; M4 (153 MBq)): 0.12 MBq-h/MBq
TIAC, Spleen ([2]; M4 (153 MBq)): 0.0354 MBq-h/MBq
TIAC, Thymus ([2]; M4 (153 MBq)): 0.00492 MBq-h/MBq
TIAC, Thyroid ([2]; M4 (153 MBq)): 0.00105 MBq-h/MBq
TIAC, Urinary bladder contents ([2]; M4 (153 MBq)): 0.0178 MBq-h/MBq
Structure (SMILES): COC(=O)[C@@H](N)CC(=O)Nc1ccc2c(c1)Cc1cc([18F])ccc1-2 [[^18F]RP-115, methyl N^4-(7-[^18F]fluoro-9H-fluoren-2-yl)asparaginate]
CNS activity uptake (SUV) [1]: > 1
adverse events / pharmacological effects (healthy volunteers; 70.3–355 MBq i.v. bolus, n=8, ≤48 h and up to 1 year): no adverse events (AE) or clinically detectable pharmacological effects
tolerability (healthy volunteers; 70.3–355 MBq i.v., n=8, PET-MR scanning protocol): well tolerated
